# According to ChEMBL document CHEMBL4364256, “Design, synthesis and biological evaluation of antimicrobial diarylimine and -amine compounds targeting the interaction between the bacterial NusB and NusE proteins” (Eur J Med Chem, 2019):
# Experiments:
# [1] = test system: Staphylococcus aureus; experiment: Antimicrobial activity against CA-methicillin-resistant Staphylococcus aureus W47 ST30 incubated for 20 hrs by microdilution method; format: functional; settings: W47 ST30, 20 h
# In short: (§1)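 MIC determined by microdilution following Clinical & Laboratory Standards Institute (CLSI) guidelines, read in µg/mL, against a panel of hospital- and community-acquired MRSA strains.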
# [2] = test system: Staphylococcus aureus; experiment: Antimicrobial activity against Staphylococcus aureus USA300/ST8 incubated for 20 hrs by microdilution method; settings: USA300 ST8, 20 h
# [3] = test system: Staphylococcus epidermidis; experiment: Antimicrobial activity against Staphylococcus epidermidis ATCC 12228 incubated for 20 hrs by microdilution method; format: functional; settings: ATCC 12228, 20 h
# In short: (§2)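 Broth microdilution MIC testing done following CLSI guidelines.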
# [4] = test system: Staphylococcus aureus; experiment: Antimicrobial activity against Staphylococcus aureus HA W231 ST45 incubated for 20 hrs by microdilution method; format: functional; settings: HA W231 ST45, 20 h; in short: as §1
# [5] = test system: Staphylococcus aureus; experiment: Antimicrobial activity against CA-methicillin-resistant Staphylococcus aureus W45 ST59 incubated for 20 hrs by microdilution method; settings: W45 ST59, 20 h
# [6] = test system: Staphylococcus aureus; experiment: Antimicrobial activity against Staphylococcus aureus HA W235 ST5 incubated for 20 hrs by microdilution method; format: functional; settings: HA W235 ST5, 20 h; in short: as §1
# [7] = test system: Staphylococcus aureus; experiment: Antimicrobial activity against Staphylococcus aureus ATCC BAA44 incubated for 20 hrs by microdilution method; format: functional; settings: ATCC BAA44, 20 h; in short: as §1
# [8] = test system: Staphylococcus aureus; experiment: Antimicrobial activity against Staphylococcus aureus ST22 11B086169 incubated for 20 hrs by microdilution method; format: functional; settings: ST22 11B086169, 20 h; in short: as §1
# [9] = test system: Streptococcus pyogenes; experiment: Antimicrobial activity against Streptococcus pyogenes ATCC 19615 incubated for 20 hrs by microdilution method; format: functional; settings: ATCC 19615, 20 h; in short: as §2
# [10] = test system: Pseudomonas aeruginosa; experiment: Antimicrobial activity against Pseudomonas aeruginosa ATCC 27853 incubated for 20 hrs by microdilution method; format: functional; settings: ATCC 27853, 20 h; in short: as §2
# [11] = test system: Enterococcus casseliflavus; experiment: Antimicrobial activity against Enterococcus casseliflavus ATCC 25788 incubated for 20 hrs by microdilution method; format: functional; settings: ATCC 25788, 20 h; in short: as §2
# [12] = test system: Streptococcus pneumoniae; experiment: Antimicrobial activity against Streptococcus pneumoniae ATCC 49619 incubated for 20 hrs by microdilution method; format: functional; settings: ATCC 49619, 20 h; in short: as §2
# [13] = Antimicrobial activity against Staphylococcus saprophyticus ATCC 15305 incubated for 20 hrs by microdilution method; format: functional, Staphylococcus saprophyticus subsp. saprophyticus; settings: ATCC 15305, 20 h; in short: as §2
# [14] = test system: Staphylococcus aureus; experiment: Antimicrobial activity against CA-methicillin-resistant Staphylococcus aureus W46 ST59 incubated for 20 hrs by microdilution method; settings: W46 ST59, 20 h
# [15] = test system: Staphylococcus aureus; experiment: Antimicrobial activity against Staphylococcus aureus ATCC BAA43 incubated for 20 hrs by microdilution method; format: functional; settings: ATCC BAA43, 20 h; in short: as §1
# [16] = microbe, parasite or virus in culture; settings: Enterobacter cloacae, ATCC 13047, 20 h
# [17] = test system: Streptococcus agalactiae; experiment: Antimicrobial activity against Streptococcus agalactiae ATCC 12386 incubated for 20 hrs by microdilution method; format: functional; settings: ATCC 12386, 20 h; in short: as §2
# [18] = test system: Enterococcus faecium; experiment: Antimicrobial activity against Enterococcus faecium ATCC 19433 incubated for 20 hrs by microdilution method; format: functional; settings: ATCC 19433, 20 h; in short: as §2
# [19] = test system: Acinetobacter baumannii; experiment: Antimicrobial activity against Acinetobacter baumannii ATCC 19606 incubated for 20 hrs by microdilution method; format: functional; settings: ATCC 19606 = CIP 70.34 = JCM 6841, 20 h; in short: as §2
# [20] = test system: Staphylococcus aureus; experiment: microbe, parasite or virus in culture; settings: ATCC 25923, 20 h
# [21] = test system: Staphylococcus aureus; experiment: Antimicrobial activity against CA-methicillin-resistant Staphylococcus aureus W4 ST338 incubated for 20 hrs by microdilution method; format: functional; settings: W4 ST338, 20 h; in short: as §1
# [22] = test system: Staphylococcus aureus; experiment: microbe, parasite or virus in culture; settings: ATCC 29213, 20 h
# [23] = test system: Staphylococcus aureus; experiment: Antimicrobial activity against Staphylococcus aureus ST239 incubated for 20 hrs by microdilution method; format: functional; settings: CN79, 20 h; in short: as §1
# [24] = test system: Staphylococcus aureus; experiment: Antimicrobial activity against CA-methicillin-resistant Staphylococcus aureus W48 ST217 incubated for 20 hrs by microdilution method; settings: W48 ST217, 20 h
# [25] = test system: Bacillus subtilis; experiment: Inhibition of N-terminal LgBiT-fused Bacillus subtilis NusB expressed in Escherichia coli BL21(DE3)pLysS interaction with C- terminal SmBiT-fused Bacillus subtilis NusE expressed in Escherichia coli BL21(DE3)pLysS at 100 uM preincubated for 10 mins followed by NusE addition and measured after 10 mins by nano-glo luciferase assay relative to control
# In short: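 NusB and NusE were mixed 1:1 at 1 µM in PBS, with compound at 100 µM. The read-out was percent inhibition of the NusB-NusE interaction.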
SMILES,MIC [10],MIC [12],MIC [16],MIC [18],MIC [19],MIC [20],MIC [22],inhibition [25],also measured
Cc1onc(-c2ccccc2)c1C(=O)N[C@@H]1C(=O)N2[C@@H]1SC(C)(C)[C@@H]2C(=O)O [OXACILLIN],> 256 µg/mL,2 µg/mL,> 256 µg/mL,16 µg/mL,> 256 µg/mL,0.5 to 1 µg/mL,0.25 µg/mL,,MIC [1]: 4 µg/mL; MIC [2]: 32 µg/mL; MIC [3]: 0.25 µg/mL; MIC [4]: 4 µg/mL; MIC [5]: 8 µg/mL; MIC [6]: > 256 µg/mL; MIC [7]: > 256 µg/mL; MIC [8]: 64 µg/mL; MIC [9]: 0.0625 µg/mL; MIC [11]: 32 µg/mL; MIC [13]: 1 µg/mL; MIC [14]: 8 µg/mL; MIC [15]: > 256 µg/mL; MIC [17]: 0.5 µg/mL; MIC [21]: 0.5 µg/mL; MIC [23]: > 256 µg/mL; MIC [24]: 64 µg/mL
O=C(O)c1cn(C2CC2)c2cc(N3CCNCC3)c(F)cc2c1=O [CIPROFLOXACIN],,,,4 µg/mL,2 µg/mL,0.5 to 1 µg/mL,0.5 to 1 µg/mL,,MIC [1]: 0.5 µg/mL; MIC [2]: 4 µg/mL; MIC [3]: 0.0625 µg/mL; MIC [4]: 2 µg/mL; MIC [5]: 0.25 µg/mL; MIC [6]: 4 µg/mL; MIC [7]: 4 µg/mL; MIC [8]: 4 µg/mL; MIC [9]: 0.5 µg/mL; MIC [11]: 4 µg/mL; MIC [13]: 0.5 µg/mL; MIC [14]: 0.25 µg/mL; MIC [15]: 2 µg/mL; MIC [17]: 4 µg/mL; MIC [21]: 0.5 µg/mL; MIC [23]: 4 µg/mL; MIC [24]: 4 µg/mL
CN[C@H](CC(C)C)C(=O)N[C@H]1C(=O)N[C@@H](CC(N)=O)C(=O)N[C@H]2C(=O)N[C@H]3C(=O)N[C@H](C(=O)N[C@H](C(=O)O)c4cc(O)cc(O)c4-c4cc3ccc4O)[C@H](O)c3ccc(c(Cl)c3)Oc3cc2cc(c3O[C@@H]2O[C@H](CO)[C@@H](O)[C@H](O)[C@H]2O[C@H]2C[C@](C)(N)[C@H](O)[C@H](C)O2)Oc2ccc(cc2Cl)[C@H]1O [VANCOMYCIN],> 256 µg/mL,0.5 µg/mL,> 256 µg/mL,,> 256 µg/mL,1 to 2 µg/mL,,,MIC [11]: 4 µg/mL; MIC [13]: 1 µg/mL; MIC [17]: 0.5 µg/mL
O=[N+]([O-])c1ccc(O)c(CNc2ccc(C(F)(F)F)cc2)c1,> 256 µg/mL,16 µg/mL,256 µg/mL,32 µg/mL,32 µg/mL,8 µg/mL,8 µg/mL,54.1%,
C#Cc1ccccc1/N=C/c1cc([N+](=O)[O-])ccc1O,> 256 µg/mL,32 µg/mL,> 256 µg/mL,> 256 µg/mL,> 256 µg/mL,4 µg/mL,16 µg/mL,71.4%,
C#Cc1cccc(/N=C/c2cccc([N+](=O)[O-])c2O)c1,256 µg/mL,256 µg/mL,> 256 µg/mL,256 µg/mL,> 256 µg/mL,256 µg/mL,256 µg/mL,87.7%,
C#Cc1cccc(/N=C/c2cc(O)ccc2[N+](=O)[O-])c1,> 256 µg/mL,> 256 µg/mL,> 256 µg/mL,> 256 µg/mL,256 µg/mL,256 µg/mL,256 µg/mL,52.2%,
C#Cc1cccc(NCc2cc([N+](=O)[O-])ccc2OC)c1,> 256 µg/mL,> 256 µg/mL,> 256 µg/mL,> 256 µg/mL,> 256 µg/mL,> 256 µg/mL,> 256 µg/mL,56.1%,
C#Cc1cccc(/N=C/c2cc(C#N)ccc2O)c1,> 256 µg/mL,128 µg/mL,> 256 µg/mL,256 µg/mL,> 256 µg/mL,32 µg/mL,64 µg/mL,61.3%,
C#Cc1cccc(NCc2cccc([N+](=O)[O-])c2)c1,> 256 µg/mL,> 256 µg/mL,> 256 µg/mL,> 256 µg/mL,> 256 µg/mL,> 256 µg/mL,> 256 µg/mL,33.1%,
C#Cc1cccc(NCc2ccc([N+](=O)[O-])cc2O)c1,> 256 µg/mL,16 µg/mL,> 256 µg/mL,32 µg/mL,64 µg/mL,8 µg/mL,8 µg/mL,48.2%,
O=[N+]([O-])c1ccc(O)c(CNc2cccc(C(F)(F)F)c2)c1,> 256 µg/mL,16 µg/mL,256 µg/mL,16 µg/mL,64 µg/mL,4 µg/mL,4 µg/mL,61.7%,
O=[N+]([O-])c1ccc(O)c(CNc2ccccc2)c1,> 256 µg/mL,64 µg/mL,> 256 µg/mL,128 µg/mL,256 µg/mL,16 µg/mL,32 µg/mL,4.6%,
O=[N+]([O-])c1ccc(O)c(/C=N/c2cccc(O)c2)c1,> 256 µg/mL,256 µg/mL,> 256 µg/mL,> 256 µg/mL,> 256 µg/mL,16 µg/mL,64 µg/mL,96.3%,
C#Cc1cccc(NCc2cc([N+](=O)[O-])ccc2O)c1,> 256 µg/mL,8 µg/mL,> 256 µg/mL,16 µg/mL,128 µg/mL,16 µg/mL,16 µg/mL,47.7%,
CC(C)(C)c1cccc(/N=C/c2cc([N+](=O)[O-])ccc2O)c1,> 256 µg/mL,256 µg/mL,> 256 µg/mL,> 256 µg/mL,128 µg/mL,4 µg/mL,16 µg/mL,51.3%,
C#Cc1cccc(/N=C/c2ccc([N+](=O)[O-])cc2O)c1,> 256 µg/mL,128 µg/mL,> 256 µg/mL,> 256 µg/mL,> 256 µg/mL,64 µg/mL,256 µg/mL,46.7%,

# More lines, main results first:
MIC [10],MIC [12],MIC [16],MIC [18],MIC [19],MIC [20],MIC [22],inhibition [25],SMILES,also measured
> 256 µg/mL,128 µg/mL,> 256 µg/mL,> 256 µg/mL,> 256 µg/mL,64 µg/mL,128 µg/mL,66.7%,O=[N+]([O-])c1ccc(O)c(CNc2cccc(O)c2)c1,
> 256 µg/mL,8 µg/mL,> 256 µg/mL,256 µg/mL,128 µg/mL,32 µg/mL,64 µg/mL,54.2%,C#Cc1cccc(/N=C/c2cc(Cl)cc(Cl)c2O)c1,
256 µg/mL,256 µg/mL,> 256 µg/mL,> 256 µg/mL,256 µg/mL,256 µg/mL,> 256 µg/mL,28.1%,C#Cc1cccc(/N=C/c2cc(F)ccc2O)c1,
256 µg/mL,16 µg/mL,128 µg/mL,32 µg/mL,> 256 µg/mL,8 µg/mL,4 µg/mL,53.6%,O=[N+]([O-])c1ccc(O)c(CNc2ccc(Cl)cc2)c1,
> 256 µg/mL,8 µg/mL,> 256 µg/mL,64 µg/mL,> 256 µg/mL,64 µg/mL,32 µg/mL,58.3%,C#Cc1cccc(NCc2cc(OC)ccc2O)c1,
256 µg/mL,128 µg/mL,> 256 µg/mL,> 256 µg/mL,64 µg/mL,128 µg/mL,> 256 µg/mL,41.4%,C#Cc1cccc(/N=C/c2cc(C(=O)OC)ccc2O)c1,
> 256 µg/mL,256 µg/mL,> 256 µg/mL,> 256 µg/mL,> 256 µg/mL,128 µg/mL,16 µg/mL,64.5%,C#Cc1cccc(NCc2cccc([N+](=O)[O-])c2O)c1,
